Laboratory results as given in ChEMBL document CHEMBL2440109, “Synthesis and antimycobacterial activity of isoniazid derivatives from renewable fatty acids” (2013).
Values after ≈ are worked out from the molar mass of the structure shown.

Legend:
Format in all cases: functional
[1] = test system: Mycobacterium tuberculosis; experiment: Antimycobacterial activity against rifampicin-resistant Mycobacterium tuberculosis ATCC 35338 harboring rpoB His-526-Tir gene mutant after 7 days by REMA assay
Procedure, shortened: (§1)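 MIC by resazurin microtiter assay. Bacteria suspended in sterile water with glass beads, vortexed, turbidity set to McFarland tube 1 (3.2 × 10^6 CFU/mL), then diluted 1:20 in Middlebrook 7H9. Compounds in DMSO, two-fold serial dilutions (100.0-3.2 µg/mL) in 7H9 with 10% OADC. Incubated 37 °C for 7 days, resazurin added, further 2 days at 37 °C. MIC read from colour change.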

[2] = test system: Mycobacterium tuberculosis; experiment: Antimycobacterial activity against isoniazid-resistant Mycobacterium tuberculosis 1896HF harboring inhA mutant after 7 days by REMA assay
Procedure, shortened: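 MIC by resazurin microtiter assay. Bacteria suspended in sterile water with glass beads, vortexed, turbidity set to McFarland tube 1 (3.2 × 10^6 CFU/mL), then diluted 1:20 in Middlebrook 7H9. Incubated 37 °C for 7 days, resazurin added, further 2 days at 37 °C. MIC read from colour change.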

[3] = test system: Mycobacterium tuberculosis; experiment: Antimycobacterial activity against isoniazid-resistant Mycobacterium tuberculosis ATCC 35822 harboring katG mutant after 7 days by REMA assay; procedure, shortened: as §1

Compound: CCCCC/C=C\C/C=C\CCCCCCCC(=O)NNC(=O)c1ccncc1
- MIC [1]: 0.03 µg/mL (≈ 0.0751 µM)
- MIC [2]: 12.5 µg/mL (≈ 31.3 µM)
- MIC [3]: 2 µg/mL (≈ 5.01 µM)

Compound: CCCCCCCC/C=C\CCCCCCCC(=O)NN [OLEOHYDRAZIDE]
- MIC [1]: 50 µg/mL (≈ 169 µM)
- MIC [2]: >100 µg/mL
- MIC [3]: 50 µg/mL (≈ 169 µM)

Compound: CCCCCCCCCCCCCCCCCC(=O)NNC(=O)c1ccncc1
- MIC [1]: 0.003 µg/mL (≈ 0.00743 µM)
- MIC [2]: 3.12 µg/mL (≈ 7.73 µM)
- MIC [3]: 0.25 µg/mL (≈ 0.619 µM)

Compound: CCCCCCCCCCCCCCCC(=O)NNC(=O)c1ccncc1
- MIC [1]: 0.003 µg/mL (≈ 0.00799 µM)
- MIC [2]: 0.78 µg/mL (≈ 2.08 µM)
- MIC [3]: 0.125 µg/mL (≈ 0.333 µM)

Compound: CO[C@H]1/C=C/O[C@@]2(C)Oc3c(C)c(O)c4c(O)c(c(/C=N/N5CCN(C)CC5)c(O)c4c3C2=O)NC(=O)/C(C)=C\C=C\[C@H](C)[C@H](O)[C@@H](C)[C@@H](O)[C@@H](C)[C@H](OC(C)=O)[C@@H]1C [RIFAMPIN]
- MIC [1]: >2 µg/mL
- MIC [3]: 0.03 µg/mL (≈ 0.0365 µM)

Compound: CCCCCCCC/C=C\CCCCCCCC(=O)NNC(=O)c1ccncc1
- MIC [1]: 0.003 µg/mL (≈ 0.00747 µM)
- MIC [2]: 1.56 µg/mL (≈ 3.88 µM)
- MIC [3]: 0.25 µg/mL (≈ 0.623 µM)

Compound: CCCCCCCC/C=C/CCCCCCCC(=O)NNC(=O)c1ccncc1
- MIC [1]: 0.0019 µg/mL (≈ 0.00473 µM)
- MIC [2]: 6.25 µg/mL (≈ 15.6 µM)
- MIC [3]: >50 µg/mL

Compound: CCCCCC[C@@H](O)C/C=C\CCCCCCCC(=O)NNC(=O)c1ccncc1
- MIC [1]: 0.015 µg/mL (≈ 0.0359 µM)
- MIC [2]: 12.5 µg/mL (≈ 29.9 µM)
- MIC [3]: 25 µg/mL (≈ 59.9 µM)

Compound: CCCCCCCC/C=C\CCCCCCCC(=O)O [OLEIC ACID]
- MIC [1]: >100 µg/mL
- MIC [2]: >100 µg/mL
- MIC [3]: >100 µg/mL

Compound: CC/C=C\C/C=C\C/C=C\CCCCCCCC(=O)NNC(=O)c1ccncc1
- MIC [1]: 0.03 µg/mL (≈ 0.0755 µM)
- MIC [2]: 12.5 µg/mL (≈ 31.4 µM)
- MIC [3]: 25 µg/mL (≈ 62.9 µM)

Compound: NNC(=O)c1ccncc1 [ISONIAZID]
- MIC [1]: 0.015 µg/mL (≈ 0.109 µM)
- MIC [2]: 2 µg/mL (≈ 14.6 µM)
- MIC [3]: 2 µg/mL (≈ 14.6 µM)
